IDE cell inh: human IDE inhibitors in live cells, primary screen, fluorescence polarization, HEK cells, FAbetaB substrate; Insulin-degrading enzyme (Homo sapiens), P14735; FAbetaB cleavage; inhibition, % at 5.59 µM; 320,000 tested, 0.41% active; AID 434962, 2010;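 active means percent inhibition above the average of all tested compounds plus 3 SD, set per screening campaign, cut at about 16% in these data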;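 further: IDE supplied by intact live HEK cells; FP after avidin binding of uncleaved biotin substrate so inhibition keeps polarization high; 0% = DMSO wells and 100% = 60 µM reference IDE inhibitor Ii1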
HNF4A DNA FP: change in binding of human HNF4A to DNA, primary screen, biochemical, fluorescence polarization, FITC-DNA; Hepatocyte nuclear factor 4-alpha (Homo sapiens), P41235; 1 h; activity change, % at 10 µM; 360,000 tested, 0.3% active; AID 1224865, 2016; in the data active means activity change above about 30%, passing the limit was not always enough
TPT1 inhibitor: Candida albicans TPT1 enzyme inhibitors, primary screen, biochemical, fluorescence polarization; recombinant caTPT1, FP RNA substrate dephosphorylation; inhibition, % at 5 µM; 300,000 tested, 0.81% active;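 active means inhibition above the mean of all tested compounds plus 3 SD, set per screening campaign, cut at about 24% in these data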;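 further: plate controls were DMSO alone for no effect and ferristatin control at 100 nM for full effect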
IDE act: human IDE activators in live cells, primary screen, fluorescence polarization, HEK cells, FAbeta-B substrate | 340,000 tested, 0.073% active | activation, % at 5.96 µM | Insulin-degrading enzyme (Homo sapiens), P14735 | FAbeta-B cleavage; 0% vehicle, 100% cell-free pure enzyme wells;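 active means activation above the mean of all tested compounds plus 3 SD, set per screening campaign, cut at about 17% in these data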
CSN inh: inhibitors of CSN-mediated cullin deneddylation, primary screen, biochemical, fluorescence polarization, uHTS | COP9 signalosome complex subunit 5 (Homo sapiens), Q92905 | Purified CSN, SCF-Nedd8-OG deneddylation | inhibition, % at 12.5 µM | 360,000 tested, 0.38% active;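 active means pattern-corrected inhibition above about 35%, with an unprinted fluorescence ratio check between 0.5 and 1.5, limit read from the data, passing the limit was not always enough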;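 further: 0% = enzyme with substrate and 100% = substrate without enzyme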
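Material: human Csn5 produced in HEK293T cells; Input: enzyme 0.24 nM; Reagent: SCFSkp2-Nedd8OG substrate at 10 nM final; Dosing: 12.5 µM compound; Incubation: 90 min reaction at room temperature; Detection: fluorescence polarization of the substrate; Evaluation: % inhibition of substrate cleavage by Csn5; Control set: substrate-only high control, full reaction low control.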
CSN deneddyl val: Csn5 deneddylation inhibitors, confirmation, biochemical, fluorescence polarization, single concentration, SCF-Nedd8OG substrate | inhibition, % at 16.6 µM | AID 720654, 2013 | 540 tested, 62% active | shares compounds with CSN inh | Csn5 deneddylation of SCF-Nedd8OG, 90 min; in the data active means inhibition above about 50%;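 further: 0% = DMSO with enzyme and 100% = no enzyme wells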
MMP-2 counter: MMP-2 protease inhibition counter-screen, confirmation, counter-screen for CSN deneddylation inhibitor project, biochemical, fluorescence, single concentration. shares compounds with CSN inh. recombinant MMP-2, FRET substrate fluorescence, 60 min. inhibition, % at 16.6 µM. 540 tested, 33% active;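 active means corrected plate-normalized z-score of 5 or more, or -5 or less, or inhibition of 15% or more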;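 further: plate controls were DMSO wells with enzyme for no effect and buffer wells lacking MMP-2 for full effect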
Thrombin cntr: thrombin (bovine) inhibition, counter-screen for CSN hits. shares compounds with CSN inh. bovine thrombin cleavage of Ub4-pepOG, fluorescence polarization. inhibition, % at 16.6 µM. 540 tested, 49% active;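 active means inhibition at or above a set limit, with a fluorescence interference ratio between 0.5 and a set maximum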
Target sequence (P00735 whole entry, looked up): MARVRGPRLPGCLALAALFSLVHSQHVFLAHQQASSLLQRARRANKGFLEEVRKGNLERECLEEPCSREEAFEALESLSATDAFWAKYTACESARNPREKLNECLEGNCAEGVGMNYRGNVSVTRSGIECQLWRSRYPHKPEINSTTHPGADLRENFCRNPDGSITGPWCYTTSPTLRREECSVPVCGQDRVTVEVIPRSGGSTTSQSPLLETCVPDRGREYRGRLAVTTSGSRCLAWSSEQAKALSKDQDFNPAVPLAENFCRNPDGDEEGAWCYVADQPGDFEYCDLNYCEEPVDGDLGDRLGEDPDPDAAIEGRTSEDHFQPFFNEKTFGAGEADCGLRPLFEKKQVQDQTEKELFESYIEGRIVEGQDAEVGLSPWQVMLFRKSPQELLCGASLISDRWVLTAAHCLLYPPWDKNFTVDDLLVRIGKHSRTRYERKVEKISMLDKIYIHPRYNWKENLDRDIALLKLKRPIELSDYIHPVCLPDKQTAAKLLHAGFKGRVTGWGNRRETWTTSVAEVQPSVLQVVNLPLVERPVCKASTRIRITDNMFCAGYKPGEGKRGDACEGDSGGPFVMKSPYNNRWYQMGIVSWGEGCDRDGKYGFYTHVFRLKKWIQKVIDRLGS
HNF4a DNA conf: change in HNF4A binding to DNA, retest, confirmation, biochemical, fluorescence polarization, FITC-DNA | shares compounds with HNF4A DNA FP | 1 h | activity change, % at 12.5 µM | 210 tested, 99% active; call rule not given here
The depositor's hits bear a star; nt = no result given. Shown are actives, neighbours in structure and some others; about 1.4% of the full set was active somewhere.

SMILES	IDE cell inh	HNF4A DNA FP	TPT1 inhibitor	IDE act	CSN inh	CSN deneddyl val	MMP-2 counter	Thrombin cntr	others
CN1C(=O)/C(=C/C=C/c2ccco2)C(=O)NC1=S	1.0	4.1	22.6	-5.6	65.2*	29.2	19.8*	50.1*
C=C1C(=O)O[C@@H]2C[C@@H](C)[C@@H]3C=CC(=O)[C@@]3(C)[C@@H](OC(=O)CC(=O)O[C@H]3[C@@H]4C(=C)C(=O)O[C@@H]4C[C@@H](C)[C@@H]4C=CC(=O)[C@]43C)[C@H]12	5.4	-25.5	5.2	0.3	56.7*	nt	0.9	21.2*
COC1CC2C=C(C)C=CC=CC(=O)NC(c3ccccc3)CC=CCCC(O)CC(=O)C2=C1O (configuration not stated)	nt	-11.4	nt	nt	24.1	nt	nt	nt
Cc1nc2c(=O)n(C)c(=O)nc-2n(C)n1	4.1	78.0*	-1.1	0.9	62.6*	12.2	10.4	-40.8
O=C1NC(=O)C(=Cc2ccc(-c3ccc(Cl)cc3)o2)C(=O)N1	1.7	4.8	0.8	2.6	0.9	nt	nt	nt
CN(C)c1ccc(/C=C/C=C2/C(=O)NC(=O)N(c3ccccc3)C2=O)cc1	nt	10.8	nt	-6.0	38.4*	72.0*	-12.9	11.8
O=C1C(=O)c2cccc3cccc1c23	12.3	0.7	-1.8	-6.1	-3.6	nt	nt	nt
Fc1ccc(NC(=S)N2Cc3ccccc3-n3nncc3C2)cc1	nt	0.7	nt	nt	2.8	nt	nt	nt
NC(Cc1ccc(Cl)cc1)c1csc(Nc2ncccn2)n1 (configuration not stated)	nt	-0.7	nt	nt	3.4	nt	nt	nt
C[C@H]1CC[C@@H]2[C@@H](C)[C@H]3[C@H](C[C@H]4[C@@H]5CC=C6C[C@@H](O[C@@H]7O[C@H](CO)[C@H](O)[C@H](O[C@@H]8O[C@H](CO)[C@@H](O)[C@H](O)[C@H]8O)[C@H]7O[C@@H]7O[C@@H](C)[C@H](O)[C@@H](O)[C@H]7O)CC[C@]6(C)[C@H]5CC[C@]34C)N2C1	-20.1	43.9*	28.1*	6.9	15.9	nt	nt	nt	HNF4a DNA conf=40.3*
O=C1NC(=O)N(CCc2ccc(F)cc2)C(=O)/C1=C\C=C\c1ccccc1	nt	1.3	nt	1.8	14.7	nt	nt	nt
CCCCn1c(O)c(/C=C/C=Nc2ccccc2)c(=O)[nH]c1=O	7.0	55.1*	141.0*	-8.2	46.7*	49.5	-11.2	37.0*
O=C1NC(=O)N(c2ccccc2)C(=O)/C1=C/C=C/c1ccco1	7.2	-1.1	19.0	-9.3	41.9*	58.0*	16.4*	13.6
O=Cc1c(C(=O)O)n(Cc2ccccc2F)c2ccccc12	5.0	-3.2	0.6	-2.8	-3.3	nt	nt	nt
NC(=O)c1ccc(N=Cc2c(O)n(Cc3ccco3)c(=O)[nH]c2=O)cc1	2.7	-25.9	15.6	-0.5	45.1*	38.7	54.7*	1.4
CCOC(=O)c1c(NS(=O)(=O)c2ccccc2)n(CCCOC)c2nc3ccccc3nc12	-1.4	0.8	-2.0	0.8	48.5*	95.2*	-2.7	-0.8
COc1ccc(C(=O)C2CCCN(CCc3ccccc3)C2)cc1OC (configuration not stated)	nt	3.1	nt	nt	0.1	nt	nt	nt
C1=NCCCN2CCCCC12 (configuration not stated)	nt	4.0	nt	nt	-0.9	nt	nt	nt
CC1(CCCc2ccc(N(CCCl)CCCl)cc2)NC(=O)NC1=O (configuration not stated)	nt	-3.6	nt	nt	2.2	nt	nt	nt
O=C1C(=O)c2ccccc2-c2ccccc21	1.4	3.0	-0.2	-3.4	58.6*	0.2	-1.6	-38.7

Bioassay records (PubChem)
